Data on 72 compounds can be found in ChEMBL document CHEMBL4513216, “Probing the Open Global Health Chemical Diversity Library for Multistage-Active Starting Points for Next-Generation Antimalarials” (ACS Infect Dis, 2020).

This data set is described as follows: Toxicity liver stage against HepG2, at 10uM. Further details: test concentration 10 uM, cell line HepG2-A16-CD81EGFP. Conditions: human, HepG2-A16-CD81EGFP cells; read-out: INHIBITION
It is filed as cell-based. The method in brief:
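Uninfected HepG2-A16-CD81EGFP cells, 3 × 10^3 per well, 1536-well, plated on prespotted compound at 10 μM final, parasite-free screening media added to match infected plates; puromycin 10 μM positive, DMSO 0.5% negative; run in parallel with 48 h PbLuc assay at 37 °C, 5% CO2; viability by CellTiter-Glo luminescence, normalized to controls.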
Consider `CC1=C[C@@H](CN2CCC(O)CC2)[C@H](C(C)C)C[C@H]1Cc1nnc(C)o1`, for which the cytotoxicity at 10 µM was 0.788%. Next, `COCCNc1c(-c2ccc(Cl)cc2)c(=O)c1=O`: -1.99%. On to `Cc1c(C2CC(=O)Nc3c2cnn3C(C)C)cnn1C` (configuration not stated), for which the cytotoxicity at 10 µM was -6.72%. Next, `Cc1cc(C(=O)N2CCN(c3nc4c(C)cccc4s3)CC2)no1`: 12.1%; `CCCC(=O)N1CCC2(CC1)COC2`: 1.58%. As for `CCC(CC)CN1CCN(CC(=O)Nc2cccc3nsnc23)CC1`, the cytotoxicity at 10 µM stood at 6.16%. As for `O=C(c1cccnc1)N1Cc2ccccc2OCC1Cn1ccnc1` (configuration not stated), the cytotoxicity at 10 µM turned out to be 1.68%. Next, `CNC(=O)c1sc2ccccc2c1CC1CCCN1Cc1cnc(C)s1` (configuration not stated): 2.59%.

For `CC(=O)N1CCN([C@@H]2CC[C@@H](NC(=O)c3ccc(C)nc3)[C@H]2O)CC1`, the cytotoxicity at 10 µM was -3.08%. For `CCc1nnc(S(=O)(=O)Cc2cc(Cl)c3c(c2)OCO3)n1C`, the cytotoxicity at 10 µM is -46.3%. For `Cc1cccc(NCc2nc(C)ccc2O)c1`, the cytotoxicity at 10 µM is -3.59%. On to `Cc1ccn(Cc2nc(CC(C)C)no2)c(=O)c1`, for which the cytotoxicity at 10 µM is 6.21%.

On to `CCC(C)(C)NC(=O)c1scnc1Cl`, for which the cytotoxicity at 10 µM was -0.47%. In the case of `CCc1ccc(C(NC(=O)CN(C)S(C)(=O)=O)C(C)(C)C)o1` (configuration not stated), the cytotoxicity at 10 µM was -1.76%. With `CCNC(=O)c1ccc(NC2CCOC3(CCCC3)C2)nn1` (configuration not stated), the cytotoxicity at 10 µM was -5%.

Turning to `Cc1cnc(C(NC(=O)NCc2nc(C3CC3)no2)C2CC2)s1` (configuration not stated), the cytotoxicity at 10 µM worked out at 4.34%. Turning to `CN(CCC#N)C(=O)CN1CCCN(Cc2noc(C3CC3)n2)CC1`, the cytotoxicity at 10 µM was 6.39%. Turning to `CNC(=O)NC(=O)C(NCc1ccccc1)c1ccccc1` (configuration not stated), the cytotoxicity at 10 µM was -52.9%. Next, `CCNC(=O)NCc1ccc(CN2CCCC(C)C2)cc1` (configuration not stated): -5.03%; `CC(SCC(=O)NC(N)=O)c1ccccc1F` (configuration not stated): 2.96%. `COCCn1cc(C(=O)N2CCCC2c2ccccc2C)ccc1=O` (configuration not stated): the cytotoxicity at 10 µM was determined as 7.69%. The result for `Cc1[nH]ncc1CCCNC(=O)Nc1ccccc1` reads -2.2%; that for `Cc1cc(N2CCN(C(=O)c3cc(Cl)c[nH]3)CC2)nc(C(C)C)n1`, 3.49%; that for `CC(C)C(=O)Nc1ccc(Sc2nncn2C)c(Cl)c1`, -1.18%.

For `NC(=O)CN1CCC(NC(=O)N2CCCC2c2ccncc2)CC1` (configuration not stated), the cytotoxicity at 10 µM came out at 10.5%. For `CN(Cc1nnc(-c2ccco2)o1)Cc1nc2c(s1)CCCC2`, the cytotoxicity at 10 µM worked out at 1.13%. Regarding `CSCC(C)(O)CNc1ncccc1I` (configuration not stated), the cytotoxicity at 10 µM is -2.36%. Take `CN(C)C(CNCc1nc(-c2ccsc2)no1)c1ccco1` (configuration not stated): the cytotoxicity at 10 µM is 10.2%. The result for `COc1ccc(C(C)N2CCC(C(=O)N(C)C)CC2)cc1Cl` (configuration not stated) reads -52.5%; that for `COc1ncccc1CN1Cc2nccn2CC(Cn2cccn2)C1` (configuration not stated), -106%; that for `CCS(=O)(=O)N1CC[C@@H]2[C@H]1CCC(=O)N2CCOC`, -104%.

As to `COCCC(=O)N1C[C@H]2CCC[C@@]2(COC)C1`, the cytotoxicity at 10 µM is 6.75%. `CC(C)N(C)Cc1nnc2n1CCCN(c1cnccn1)C2`: the cytotoxicity at 10 µM came to 0.0861%. Turning to `O=C(CC1CC1)N1C[C@H]2CCN[C@H]2C1`, the cytotoxicity at 10 µM came out at 5.75%. On to `CN(C)Cc1nc2c(o1)CN(C(=O)c1ccncc1F)C2`, for which the cytotoxicity at 10 µM was -114%.

In the case of `CS(=O)(=O)NCc1cc(-c2cc(F)cc(F)c2)nc(N2CC[C@H](O)C2)n1`, the cytotoxicity at 10 µM is -9.58%. As for `Cc1nc(CN2CCCCC2CCc2cccs2)co1` (configuration not stated), the cytotoxicity at 10 µM is -2.36%. In the case of `Cc1ncoc1C(=O)N1CCOC(CC2CCCCC2)C1` (configuration not stated), the cytotoxicity at 10 µM was -1.33%. With `CCOc1c(CNC2CSCCSC2)cccc1OC`, the cytotoxicity at 10 µM amounted to 10.8%. The result for `COCCCN1C(=O)CC[C@H]2CN(c3cc(C(N)=O)ccn3)CC[C@H]21` reads 4.12%; that for `CCC(CC)CN(C)Cc1nc(-c2ccccc2NS(C)(=O)=O)oc1C`, -7.69%; that for `CCOc1ccc(-c2c(-c3ccccc3)ncn2C2CCNC2)cn1` (configuration not stated), -51.9%. As for `CN1CC2(CCN(c3nc(N)nc4c3CCNC4)CC2)OC1=O`, the cytotoxicity at 10 µM is -5.66%. For `CCc1nc(C)c(C2CC(=O)Nc3c2c(-c2ccccn2)nn3C)[nH]1` (configuration not stated), the cytotoxicity at 10 µM is -6.37%. With `C[C@@H]1CN(c2ccc(C#N)cn2)CC[C@@]1(O)C1CCOCC1`, the cytotoxicity at 10 µM is -1.5%.

As for `CC(=O)c1ccccc1-c1nc(CC2CCN(C)CC2)no1`, the cytotoxicity at 10 µM was -17.5%. As for `CS(=O)(=O)NCCNc1ncnc2cccc(F)c12`, the cytotoxicity at 10 µM worked out at 3.17%. Next, `CNc1ncc(CN(C)c2nc(C3CCCC3)nc3c2cnn3C)cn1`: 24.1%; `COCCCC1(CO)CCCN(C(=O)c2cnc(C3CC3)nc2)C1` (configuration not stated): -39.7%. Consider `O=C1CCC(=O)N1c1nn(Cc2c(F)cccc2Cl)cc1Cl`, for which the cytotoxicity at 10 µM was -11.3%. Next, `CC(=O)N(C)CCCc1cc(-c2ccccc2)no1`: -7.16%; `CC(NC(=O)NCCCn1cncn1)c1ccc(C#N)cc1` (configuration not stated): -2.6%. Take `CC(C)c1ncc2c(n1)CN(Cc1nnc(Cc3ccccc3)o1)CC2`: the cytotoxicity at 10 µM is -12.6%.

As for `COC(=O)NCC(=O)NCc1nn(-c2ccccc2)c2c1CCC2`, the cytotoxicity at 10 µM was -7.72%. The result for `Cc1csc(N2CCN(C(=O)C3(C#N)CCCCC3)CC2)n1` reads -8.45%; that for `CCC(C)(C)NC(=O)Cn1nc(C)nc1-c1cccc(C)c1`, -8.44%.

As to `CC(C)Cc1cc(NC(=O)c2ccc[nH]2)n(C)n1`, the cytotoxicity at 10 µM was -6.56%. For the compound `Cc1cc(C)n(CC2CCCN2CCCS(N)(=O)=O)n1` (configuration not stated), the cytotoxicity at 10 µM was -4.1%. As to `CN1CCN(c2cc(CNC(=O)c3ccc(=O)[nH]n3)ccn2)CC1`, the cytotoxicity at 10 µM was -15%. Next, `Cc1ccccc1-c1cc(C(=O)N2CCn3c(C)nnc3C2)[nH]n1`: -5.82%. On to `CCOc1ccccc1C(CC(=O)Nc1ccc(C)cn1)NC(C)=O` (configuration not stated), for which the cytotoxicity at 10 µM was -10.7%.

With `Cn1cc(C2CCCN2C(=O)CCCOCc2ccccc2)cn1` (configuration not stated), the cytotoxicity at 10 µM was -10.2%.

`CC(C)N(CC(N)=O)Cc1csc(Cc2ccccc2)n1`: the cytotoxicity at 10 µM is -2.32%. Turning to `Cn1cnc2c1CCN(CCCOc1ccc(C#N)cc1)C2`, the cytotoxicity at 10 µM was -12.4%. Regarding `CCN1CCC(NC(=O)CN2CCc3c(nc(C4CC4)n3C)C2)CC1`, the cytotoxicity at 10 µM was -10.2%. Turning to `COc1ccccc1CN1CCCCC1c1n[nH]cc1-c1cc(C)no1` (configuration not stated), the cytotoxicity at 10 µM turned out to be 13.6%. Next, `c1coc(CN2C[C@@H]3CN(Cc4ccoc4)CCO[C@@H]3C2)c1`: -3.87%. In the case of `Cn1cccc1CN1CCC2(CC1)CC(Oc1cccnc1)C2`, the cytotoxicity at 10 µM is 13.4%. As to `COCCN1C[C@@H]2CN(Cc3ccc(C)s3)CCC[C@]2(C(=O)O)C1`, the cytotoxicity at 10 µM was -96.8%.

With `Cc1nc(CO[C@H]2CN(C(=O)c3cnoc3C)[C@@H]3COC[C@H]23)cs1`, the cytotoxicity at 10 µM is -107%. With `COc1cccc(CCN2C[C@H]3CCNCC[C@H]3S2(=O)=O)c1`, the cytotoxicity at 10 µM is -8.35%. The result for `Cc1ccc(CN2C[C@@H]3CC[C@H]2CN(Cc2[nH]cnc2C)C3)o1` reads -6.81%.
